From ChEMBL document CHEMBL1629542, “Epigallocatechin gallate inactivates clinical isolates of herpes simplex virus” (Antimicrob Agents Chemother, 2008)
Activity calls are given as the source filed them. The calls are words filed in the database; no cut-off is given here.

Legend:
Human alphaherpesvirus 1 [1] = assay: Antiviral activity against Human herpesvirus 1 F1 infected in African green monkey vero cells assessed as log reduction in viral titer at 100 uM; type: functional
Method in brief: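 HSV-1 F1 was grown in Vero cells and the clarified supernatant was incubated with 100 μM EGCG for 60 min at 37°C in RPMI 1640/1% FCS, pH 7.4. Titre was then measured on Vero cells from 10-fold dilutions, three wells per dilution, over 5 days at 37°C by CPE. TCID50 was calculated by Reed-Muench; three separate experiments.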

Human alphaherpesvirus 2 [2] = assay: Antiviral activity against Human herpesvirus 2 isolate P2 infected in African green monkey CV1 cells assessed as log reduction in viral titer at 100 uM within 10 mins; type: functional, CV-1
Method in brief: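 HSV-2 clinical isolates from clarified CV-1 supernatants were held with 100 μM EGCG for timed intervals, from 10 min onward. Surviving virus was titrated on CV-1 cells by 10-fold dilution and 5-day CPE scoring, with TCID50 by Reed-Muench. Values are mean ± SD, three experiments.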

Human alphaherpesvirus 2 [3] = assay: Antiviral activity against Human herpesvirus 2 isolate P22 infected in African green monkey CV1 cells assessed as log reduction in viral titer at 100 uM within 10 mins; type: functional, CV-1
Method in brief: (§1)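 Time course: clarified CV-1 supernatant of HSV-2 (clinical isolates or strain 333) was exposed to 100 μM EGCG for increasing times. It was then titrated by tenfold dilution on CV-1 cells, three wells per dilution, for 5 days at 37°C with CPE read-out. Reed-Muench TCID50 was compared with the untreated titer. Mean of three separate experiments.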

Human alphaherpesvirus 2 [4] = assay: Antiviral activity against Human herpesvirus 2 isolate P47 infected in African green monkey CV1 cells assessed as log reduction in viral titer at 100 uM within 10 mins; type: functional, CV-1; method in brief: as §1
Human alphaherpesvirus 2 [5] = assay: Antiviral activity against Human herpesvirus 2 isolate P2 infected in African green monkey CV1 cells assessed as log reduction in viral titer at 100 uM within 20 mins; type: functional, CV-1; method in brief: as §1
Human alphaherpesvirus 2 [6] = assay: Antiviral activity against Human herpesvirus 2 isolate P47 infected in African green monkey CV1 cells assessed as log reduction in viral titer at 100 uM within 20 mins; type: functional, CV-1; method in brief: as §1
Human alphaherpesvirus 1 [7] = assay: Antiviral activity against Human herpesvirus 1 isolate P25 infected in African green monkey vero cells assessed as log reduction in viral titer at 100 uM after 40 to 60 mins; type: functional
Method in brief: (§2)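 In the time course, HSV-1 clinical isolates (clarified Vero supernatants) were exposed to 100 μM EGCG for varying times up to 60 min. Residual infectivity was then titrated on Vero cells by 5-day CPE endpoint with Reed-Muench calculation. Mean ± SD of three separate experiments.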

Human alphaherpesvirus 1 [8] = assay: Antiviral activity against Human herpesvirus 1 isolate P56 infected in African green monkey vero cells assessed as log reduction in viral titer at 100 uM after 30 mins; type: functional; method in brief: as §2
Human alphaherpesvirus 2 [9] = assay: Antiviral activity against Human herpesvirus 2 strain 333 infected in African green monkey CV-1 cells assessed as log reduction in viral titer at 100 uM after 20 mins; type: functional; method in brief: as §1
Human alphaherpesvirus 1 [10] = assay: Antiviral activity against Human herpesvirus 1 F1 assessed as decrease in labeled gD envelope glycoprotein at 100 uM after 2 hrs by electron microscopy; type: functional, organism-based
Method in brief: (§3)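 Purified HSV-1 F1 virions were treated with 100 μM EGCG for 2 h, fixed in glutaraldehyde/paraformaldehyde and LR White-embedded without osmium. Nickel-grid sections were blocked with BSA and goat serum, then labelled overnight with anti-gB or anti-gD monoclonal (1:15) and 15 nm colloidal gold. Labelled versus unlabelled particles were counted in 10 fields of 100 particles; mean ± SD.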

Human alphaherpesvirus 1 [11] = assay: Antiviral activity against Human herpesvirus 1 F1 assessed as decrease in labeled gB envelope glycoprotein at 100 uM after 2 hrs by electron microscopy; type: functional, organism-based; method in brief: as §3
Human alphaherpesvirus 1 [12] = assay: Binding affinity to Envelope glycoprotein D in Human herpesvirus 1 F1 assessed as macromolecular complex formation by SDS-PAGE
Method in brief: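 Purified HSV-1 gB or gD (500 to 700 μg/ml) was incubated with EGCG (250 μg/ml; 545 μM) in 0.1 M potassium phosphate, pH 7.0, at 35°C for 24 h. Products were denatured at 50°C for 15 min in sample buffer and run on 6.5% SDS-PAGE. Bands were stained with Coomassie blue to detect higher-molecular-weight complexes.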

Human alphaherpesvirus 1 [13] = assay: Antiviral activity against Human herpesvirus 1 isolate P42 infected in African green monkey vero cells assessed as reduction in viral titer; type: functional, organism-based; settings: Human alphaherpesvirus 1, isolate P42, Vero
Method in brief: (§4)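 Laboratory HSV-1 F1 or patient-swab HSV-1 isolates were prepared as clarified Vero supernatants. They were incubated 1 h with a range of EGCG concentrations in RPMI 1640/1% FCS at pH 7.4. Titres were determined on Vero cells by 5-day CPE endpoint (Reed-Muench). IC99 was read graphically as 99% titre drop from untreated; mean ± SD, three experiments.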

Human alphaherpesvirus 1 [14] = assay: Antiviral activity against Human herpesvirus 1 F1 infected in African green monkey vero cells assessed as reduction in viral titer; type: functional, organism-based; settings: Human alphaherpesvirus 1, F1, Vero; method in brief: as §4
Human alphaherpesvirus 1 [15] = assay: Antiviral activity against Human herpesvirus 1 isolate P15 infected in African green monkey vero cells assessed as reduction in viral titer at 100 uM; type: functional, organism-based; method in brief: as §4
Human alphaherpesvirus 1 [16] = assay: Antiviral activity against Human herpesvirus 1 isolate P32 infected in African green monkey vero cells assessed as reduction in viral titer at 100 uM; type: functional, organism-based; method in brief: as §4
Human alphaherpesvirus 2 [17] = assay: Antiviral activity against Human herpesvirus 2 isolate P11 infected in African green monkey CV1 cells assessed as log reduction in viral titer at 12.5 uM; type: functional, CV-1
Method in brief: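 HSV-2 patient-swab isolates were grown as clarified CV-1 supernatants and incubated 1 h with a range of EGCG concentrations (RPMI 1640/1% FCS, pH 7.4). They were titrated on CV-1 cells from 10-fold dilutions by 5-day CPE at 37°C, with Reed-Muench TCID50. IC99 was derived graphically as 99% reduction from zero-drug titre; mean ± SD, three experiments.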

Human alphaherpesvirus 2 [18] = assay: Antiviral activity against Human herpesvirus 2 isolate P22 infected in African green monkey CV1 cells assessed as log reduction in viral titer at 12.5 uM; type: functional, CV-1
Method in brief: (§5)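 HSV-2 (clinical swab isolates or strain 333) was grown in CV-1 cells and used as clarified supernatant. Virus was exposed to graded EGCG for 1 h in RPMI 1640 with 1% FCS, pH 7.4. Tenfold dilutions were titrated on CV-1 cells, three wells each, 5 days at 37°C, scoring CPE. TCID50 was calculated by Reed-Muench. IC99 was read graphically as 99% titer drop from the zero-concentration titer. Mean of three experiments.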

Human alphaherpesvirus 2 [19] = assay: Antiviral activity against Human herpesvirus 2 isolate P22 infected in African green monkey CV1 cells; type: functional, organism-based; settings: Human alphaherpesvirus 2, isolate P22, CV-1; method in brief: as §5
Human alphaherpesvirus 2 [20] = assay: Antiviral activity against Human herpesvirus 2 isolate P47 infected in African green monkey CV1 cells; type: functional, organism-based; settings: Human alphaherpesvirus 2, isolate P47, CV-1; method in brief: as §5
Human alphaherpesvirus 2 [21] = assay: Antiviral activity against Human herpesvirus 2 isolate P2 infected in African green monkey CV1 cells assessed as log reduction viral titer at 50 uM; type: functional, CV-1; method in brief: as §5
Human alphaherpesvirus 2 [22] = assay: Antiviral activity against Human herpesvirus 2 strain 333 infected in African green monkey CV1 cells assessed as log reduction viral titer at 12.5 ug/ml; type: functional, CV-1; method in brief: as §5
Human alphaherpesvirus 2 [23] = assay: Antiviral activity against Human herpesvirus 2 isolate P2 infected in African green monkey CV1 cells assessed as log reduction viral titer at 12.5 ug/ml; type: functional, CV-1; method in brief: as §5
Human alphaherpesvirus 1 [24] = assay: Antiviral activity against Human herpesvirus 1 isolate P25 infected in African green monkey vero cells assessed as log reduction in viral titer at 50 uM; type: functional; method in brief: as §4

O=C(O[C@@H]1Cc2c(O)cc(O)cc2O[C@@H]1c1cc(O)c(O)c(O)c1)c1cc(O)c(O)c(O)c1 [EPIGALOCATECHIN GALLATE]
FC (Human alphaherpesvirus 1 [1]): >=3
FC (Human alphaherpesvirus 2 [2]): 2
FC (Human alphaherpesvirus 2 [3]): 2
FC (Human alphaherpesvirus 2 [4]): 2
FC (Human alphaherpesvirus 2 [5]): 3
FC (Human alphaherpesvirus 2 [6]): 3
FC (Human alphaherpesvirus 1 [7]): 3
FC (Human alphaherpesvirus 1 [8]): 2
FC (Human alphaherpesvirus 2 [9]): >=3
Activity (Human alphaherpesvirus 1 [10]): Active
Activity (Human alphaherpesvirus 1 [11]): Active
Activity (Human alphaherpesvirus 1 [12]): Active
IC99 (Human alphaherpesvirus 1 [13]): 49.1 µM
IC99 (Human alphaherpesvirus 1 [14]): 72.3 µM
Activity (Human alphaherpesvirus 1 [15]): Active
Activity (Human alphaherpesvirus 1 [16]): Active
FC (Human alphaherpesvirus 2 [17]): >=2
FC (Human alphaherpesvirus 2 [18]): >=2
IC99 (Human alphaherpesvirus 2 [19]): 12.5 µM
IC99 (Human alphaherpesvirus 2 [20]): 12.5 µM
FC (Human alphaherpesvirus 2 [21]): >4
FC (Human alphaherpesvirus 2 [22]): 0.56
FC (Human alphaherpesvirus 2 [23]): 3.15
FC (Human alphaherpesvirus 1 [24]): 2
